In publication PMC2887059 (Journal of Medicinal Chemistry, 2010):

What was measured:
[1] = test system: NF-κB activation (HEK293-NF-κB-Luc cells, PMA/ionomycin); assay type: cell-based, human; conditions: HEK293 NF-κB-luciferase reporter; for fold drop in activity relative to 1a: versus 1a
PKC-θ = conditions: concentrations up to 8 μM; cited from earlier work
IKK-β = conditions: concentrations up to 8 μM; cited from earlier work
[2] = Metabolic stability in human hepatic microsomes; assay type: in vitro ADME; conditions: 1 h
[3] = In vivo dose-exposure profiling, single ip dose in male mice; conditions: 50 mg/kg ip, t = 3 h
[4] = test system: NF-κB reporter gene activation (other pathways); assay: NF-κB reporter gene activation by agonists of other NF-κB activation pathways; assay type: cell-based
[5] = test system: IL-8 production in HEK293 cells; assay: IL-8 production induced by PKC activators in HEK293 cells; assay type: cell-based; conditions: Homo sapiens, HEK293, read-out: IC50, IL-8 production
Raf = assay: KINOMEscan; assay type: binding; conditions: 10 μM
[6] = Metabolic stability in mouse hepatic microsomes; assay type: in vitro ADME; conditions: 1 h
[7] = Plasma protein binding, mouse plasma; assay type: in vitro ADME
PKC-β = conditions: concentrations up to 8 μM; cited from earlier work
[8] = Plasma stability, mouse plasma; assay type: in vitro ADME; conditions: mouse plasma/PBS; compound at 40 μM, 3 h
353 protein kinases = assay: KINOMEscan broad kinome screen; assay type: binding; conditions: of 353 protein kinases surveyed, 10 μM
[9] = test system: 92 targets (cloned human or rodent receptors, ion channels, and transporters); assay: NIMH-PDSP receptor, ion channel and transporter panel; assay type: binding; conditions: of 92 targets screened, 10 μM
[10] = Plasma stability, human plasma; assay type: in vitro ADME; conditions: human plasma/PBS; compound at 40 μM, 3 h
[11] = test system: IL-2 production by Jurkat T-cells; assay: IL-2 production by Jurkat T-cells; assay type: cell-based; conditions: Homo sapiens, read-out: IC50, production of IL-2
Outline: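 Jurkat T cells were stimulated either with CD3/CD28 or with PMA/ionomycin in the presence of test compound. IL-2 production was measured and an IC50 derived.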

[12] = test system: NF-κB activation induced by TNF-α; assay: NF-κB activation through TNF-α stimulation; assay type: cell-based
murine B-lymphocytes = assay: Anti-IgM-stimulated proliferation of murine B-lymphocytes; assay type: cell-based; conditions: Mus musculus, read-out: IC50, proliferation of B-lymphocytes
TLK1 = target: T1, TLK1 (Homo sapiens, UniProt Q9UKI8); assay: KINOMEscan; assay type: binding; conditions: 10 μM
T1 sequence (Q9UKI8 1-766): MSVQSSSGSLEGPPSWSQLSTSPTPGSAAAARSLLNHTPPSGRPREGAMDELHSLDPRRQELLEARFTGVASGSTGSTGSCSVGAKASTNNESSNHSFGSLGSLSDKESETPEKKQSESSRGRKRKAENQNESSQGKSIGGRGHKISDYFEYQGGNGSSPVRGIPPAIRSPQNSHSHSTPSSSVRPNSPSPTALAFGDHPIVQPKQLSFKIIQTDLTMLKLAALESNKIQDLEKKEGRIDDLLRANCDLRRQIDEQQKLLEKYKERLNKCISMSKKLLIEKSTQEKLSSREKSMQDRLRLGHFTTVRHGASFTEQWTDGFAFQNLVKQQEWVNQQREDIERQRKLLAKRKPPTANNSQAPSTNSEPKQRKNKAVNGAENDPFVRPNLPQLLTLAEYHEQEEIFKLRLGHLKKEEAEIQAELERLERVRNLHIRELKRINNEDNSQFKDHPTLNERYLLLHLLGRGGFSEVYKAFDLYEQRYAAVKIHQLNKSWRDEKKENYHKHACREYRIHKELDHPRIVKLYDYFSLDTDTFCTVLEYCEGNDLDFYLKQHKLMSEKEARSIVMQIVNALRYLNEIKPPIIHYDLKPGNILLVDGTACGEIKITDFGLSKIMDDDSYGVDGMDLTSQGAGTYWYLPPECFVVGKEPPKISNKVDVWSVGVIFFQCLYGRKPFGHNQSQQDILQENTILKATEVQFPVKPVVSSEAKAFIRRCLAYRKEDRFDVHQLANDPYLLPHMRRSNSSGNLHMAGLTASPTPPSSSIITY

JAK2 = JAK2 (Homo sapiens, UniProt O60674); assay: KINOMEscan; assay type: binding; conditions: 10 μM
JAK2, sequence (O60674 whole entry): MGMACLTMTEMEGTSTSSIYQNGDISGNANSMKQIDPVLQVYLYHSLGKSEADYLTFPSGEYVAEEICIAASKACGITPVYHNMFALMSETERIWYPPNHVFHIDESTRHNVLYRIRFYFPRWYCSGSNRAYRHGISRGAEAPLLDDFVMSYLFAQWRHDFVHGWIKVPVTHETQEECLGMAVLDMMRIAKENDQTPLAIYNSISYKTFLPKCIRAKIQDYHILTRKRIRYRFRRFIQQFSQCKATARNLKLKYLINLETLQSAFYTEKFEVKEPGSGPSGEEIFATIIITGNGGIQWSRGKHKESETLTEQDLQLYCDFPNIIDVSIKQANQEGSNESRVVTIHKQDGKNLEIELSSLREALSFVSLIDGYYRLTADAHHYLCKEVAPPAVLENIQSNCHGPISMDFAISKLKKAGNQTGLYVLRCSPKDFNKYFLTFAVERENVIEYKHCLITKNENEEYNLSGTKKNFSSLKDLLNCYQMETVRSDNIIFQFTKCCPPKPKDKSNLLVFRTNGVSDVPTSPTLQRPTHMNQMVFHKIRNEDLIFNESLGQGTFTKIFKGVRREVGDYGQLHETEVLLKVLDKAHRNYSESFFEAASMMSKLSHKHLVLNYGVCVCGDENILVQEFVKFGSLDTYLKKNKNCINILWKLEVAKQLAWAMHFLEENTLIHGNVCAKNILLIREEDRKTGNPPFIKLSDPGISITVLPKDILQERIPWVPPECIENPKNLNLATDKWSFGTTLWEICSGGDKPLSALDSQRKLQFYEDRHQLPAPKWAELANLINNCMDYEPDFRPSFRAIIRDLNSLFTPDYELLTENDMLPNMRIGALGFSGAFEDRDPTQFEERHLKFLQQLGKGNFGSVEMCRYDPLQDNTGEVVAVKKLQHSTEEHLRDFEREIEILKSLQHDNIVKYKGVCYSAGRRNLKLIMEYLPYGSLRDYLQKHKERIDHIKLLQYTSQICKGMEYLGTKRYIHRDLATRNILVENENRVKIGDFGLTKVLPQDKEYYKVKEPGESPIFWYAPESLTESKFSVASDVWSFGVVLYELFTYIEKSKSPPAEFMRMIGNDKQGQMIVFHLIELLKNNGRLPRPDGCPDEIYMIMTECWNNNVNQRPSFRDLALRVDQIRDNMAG

[13] = Plasma protein binding, human plasma; assay type: in vitro ADME

Question: With `CC(C)(C)c1cc(C(=O)Cn2c(NCCCO)nc3ccc(Br)cc32)cc(C(C)(C)C)c1O` [Compound 17b] as the compound, how does the “fold drop in activity relative to 1a” value [1] read?
Answer: 40−80 fold

Question: For `Cc1cc2[nH]c(=O)n(CC(=O)c3cc(C(C)(C)C)c(O)c(C(C)(C)C)c3)c2cc1C` [Compound 19], which “NF-κB inhibitory activity (in words)” value [1] is on record?
Answer: essentially equipotent to 1a

Question: With `CC(C)(C)c1cc(C(=O)Cn2c(NCCCO)nc3cc(Br)ccc32)cc(C(C)(C)C)c1O` [Compound 1b] as the compound, how does the “fold drop in activity relative to 1a” value [1] read?
Answer: 40−80 fold

Question: Which “NF-κB inhibitory activity (in words)” value [1] does the source give for `Cc1cc2nc(NCCCO)n(CC(=O)c3cccc(C(C)(C)C)c3)c2cc1C` [Compound 1m] here?
Answer: completely inactive

Question: Which “NF-κB inhibitory activity (in words)” value [1] does the source give for `CC(C)(C)c1cc(C(=O)Cn2c(NCCCO)nc3ccc([N+](=O)[O-])cc32)cc(C(C)(C)C)c1O` [Compound 17e] here?
Answer: inactive

Question: With `Cc1c(C(C)(C)C)cc(O)cc1C(C)(C)C` [Compound 9, 3,5-Di-t-butyl-4-methylphenol, reference compound] as the compound, how does the “NF-κB inhibitory activity (in words)” value [1] read?
Answer: inactive

Question: For `CC(C)(C)c1cc(C(=O)Cn2c(NCCCO)nc3cc([N+](=O)[O-])ccc32)cc(C(C)(C)C)c1O` [Compound 1e], which “fold drop in activity relative to 1a” value [1] is on record?
Answer: 20 fold

Question: For `Cc1cc2nc(NCCCN=[N+]=[N-])n(CC(=O)c3cc(C(C)(C)C)c(O)c(C(C)(C)C)c3)c2cc1C` [Compound 1o], which “fold drop in activity relative to 1a” value [1] is on record?
Answer: ≤ 6 fold

Question: For `Cc1cc(Cc2cc(C)cc(C(C)(C)C)c2O)c(O)c(C(C)(C)C)c1` [Compound 10, 6,6′-methylenebis-(2-tert-butyl-4-methylphenol), reference compound], which “NF-κB inhibitory activity (in words)” value [1] is on record?
Answer: inactive

Question: With `CN[C@@H]1C[C@H]2O[C@@](C)([C@@H]1OC)n1c3ccccc3c3c4c(c5c6ccccc6n2c5c31)C(=O)NC4` [staurosporine, reference compound] as the compound, how does the “suppression of PKC-θ” value (PKC-θ) read?
Answer: potent inhibition

Question: What about the “suppression of IKK-β” value (IKK-β) of the same compound?
Answer: potent inhibition

Question: For `Cc1cc2nc(N3CCC(O)CC3)n(CC(=O)c3cc(C(C)(C)C)c(O)c(C(C)(C)C)c3)c2cc1C` [Compound 1k], which “NF-κB inhibitory activity (in words)” value [1] is on record?
Answer: abolish activity

Question: Which “NF-κB inhibitory activity (in words)” value [1] does the source give for `Cc1cc2nc(NCCCO)n(CC(=O)c3cccc(OC(C)(C)C)c3)c2cc1C` [Compound 1n] here?
Answer: completely inactive

Question: Which “fold drop in activity relative to 1a” value [1] does the source give for `C#CCCCCC(=O)OCCCNc1nc2cc(C)c(C)cc2n1CC(=O)c1cc(C(C)(C)C)c(O)c(C(C)(C)C)c1` [Compound 1p] here?
Answer: ≤ 6 fold

Question: With `Cc1cc2nc(NCCCO)n(CC(=O)c3cc(C(C)(C)C)cc(C(C)(C)C)c3)c2cc1C` [Compound 1l] as the compound, how does the “NF-κB inhibitory activity (in words)” value [1] read?
Answer: retained complete activity

Question: Which “NF-κB inhibitory activity (in words)” value [1] does the source give for `Cc1cc2ncn(CC(=O)c3cc(C(C)(C)C)c(O)c(C(C)(C)C)c3)c2cc1C` [Compound 18] here?
Answer: significant loss of activity

Question: Which results are given for `Cc1cc2nc(NCCCO)n(CC(=O)c3cc(C(C)(C)C)c(O)c(C(C)(C)C)c3)c2cc1C` [Compound 1a, 1-(3,5-di-tert-butyl-4-hydroxyphenyl)-2-(2-((3-hydroxypropyl)amino)-5,6-dimethyl-1H-benzo[d]imidazol-1-yl)ethanone]?
Answer: microsome stability (% remaining) human 1 μM ([2]; 1 μM): 26 % remaining; microsome stability (% remaining) human 10 μM ([2]; 10 μM): 55 % remaining; observed tolerability of the cohort [3]: clear signs of morbidity; suppression of PKC-θ (PKC-θ): failed to suppress; inhibition of NF-κB reporter gene activation by agonists of the other NF-κB activation pathways [4]: failing to inhibit; IC50 [5]: < 0.1 µM; % inhibition of Raf (Raf): 57 % inhibition; microsome stability (% remaining) mouse 1 μM ([6]; 1 μM): 0.5 % remaining; microsome stability (% remaining) mouse 10 μM ([6]; 10 μM): 19 % remaining; plasma protein binding (% bound) mouse 1 μM ([7]; 1 μM): 99.8 % bound; plasma protein binding (% bound) mouse 10 μM ([7]; 10 μM): 99.9 % bound; suppression of PKC-β (PKC-β): failed to suppress; plasma stability (% remaining) mouse [8]: 100/100 % remaining; suppression of IKK-β (IKK-β): failed to suppress; number of kinases inhibited by more than 50% (353 protein kinases): three; number of targets with greater than 50% inhibition [9]: eight; plasma stability (% remaining) human [10]: 100/100 % remaining; IC50 [11]: < 5 µM; inhibition of NF-κB activation through TNF-α stimulation [12]: did not inhibit; IC50 (murine B-lymphocytes): ~2 µM; % inhibition of TLK1 (TLK1): 70 % inhibition; % inhibition of JAK2 (JAK2): 53 % inhibition; plasma protein binding (% bound) human 1 μM ([13]; 1 μM): 99.9 % bound; plasma protein binding (% bound) human 10 μM ([13]; 10 μM): 99.8 % bound
